The values that follow come from ChEMBL document CHEMBL4414574, “Structure-Based Discovery and Development of a Series of Potent and Selective Bromodomain and Extra-Terminal Protein Inhibitors” (J Med Chem, 2019).

The target in one data set is T1, Cytochrome P450 1A2 (Homo sapiens, UniProt P05177).
T1 sequence (P05177 whole entry): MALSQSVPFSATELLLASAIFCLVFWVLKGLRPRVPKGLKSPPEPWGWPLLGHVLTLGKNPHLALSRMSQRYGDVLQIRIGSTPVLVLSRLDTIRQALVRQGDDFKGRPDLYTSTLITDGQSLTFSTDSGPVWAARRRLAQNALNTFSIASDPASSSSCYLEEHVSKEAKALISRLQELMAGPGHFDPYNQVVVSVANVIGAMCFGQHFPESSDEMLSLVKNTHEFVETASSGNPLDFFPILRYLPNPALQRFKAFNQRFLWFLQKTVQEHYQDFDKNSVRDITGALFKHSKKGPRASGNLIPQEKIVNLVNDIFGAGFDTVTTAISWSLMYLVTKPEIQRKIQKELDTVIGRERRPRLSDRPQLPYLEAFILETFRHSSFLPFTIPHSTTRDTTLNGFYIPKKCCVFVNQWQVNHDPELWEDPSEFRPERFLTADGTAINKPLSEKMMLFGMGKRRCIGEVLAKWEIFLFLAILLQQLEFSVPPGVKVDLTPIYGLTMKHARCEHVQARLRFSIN
Nature of the data set: Time-dependent inhibition of CYP1A2 in human liver microsomes at 10 uM using phenacetin as substrate preincubated up to 30 mins followed by NADPH generating system addition and measured after 10 mins. Format: ADME. A digest of the protocol: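 Human liver microsomes 0.2 mg/mL, 100 mM phosphate pH 7.4, 10 μM test compound, preincubated 0, 5, 10 and 30 min at 37 °C; then NADPH plus probe cocktail (5 μM midazolam, 50 μM testosterone, 5 μM dextromethorphan, 10 μM diclofenac, 50 μM phenacetin, 50 μM S-(+)-mephenytoin) added; 10 min reaction; kobs in units of 10^-4/min.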
Background: Liver microsomes are a subcellular fraction often used to study metabolism.

Data set [1] is described as follows: AUC (0 to infinity) in ICR mouse at 10 mg/kg, po administered via gavage measured after 0.25 to 24 hrs by UPLC/MS analysis. It is filed as ADME, organism-based. Set-up: dose 10 mg/kg, route oral, time infinity. Conditions: in vivo. A digest of the protocol: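 Male ICR mice were dosed orally in 1% DMSO/0.5% HPMC vehicle. Plasma (and brain, where stated) concentrations gave Tmax, Cmax, T1/2, AUC0-t and AUC0-inf.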

For data set [2], the target named is T2, Bromodomain-containing protein 4 (Homo sapiens, UniProt O60885). The experiment in a line: Binding affinity to human partial length BRD4 bromodomain 1 long isoform (N44 to E168 residues) expressed in Escherichia coli BL21 cells assessed as residual binding level at 1 uM measured after 1 hr by quantitative PCR based BROMOscan assay relative to control. A digest of the protocol:
(§1)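 A BROMOScan competition-binding panel of 32 bromodomains was run at a single 1 μM compound concentration. Results are primary-screen 'Percent Control', where lower values indicate stronger binding.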

The target of data set [3] is T2, Bromodomain-containing protein 4. The experiment in a line: Binding affinity to human partial length BRD4 bromodomain 2 long isoform (K333 to E460 residues) expressed in Escherichia coli BL21 cells assessed as residual binding level at 1 uM measured after 1 hr by quantitative PCR based BROMOscan assay relative to control. A digest of the protocol:
as §1

Data set [4] deals with Histone acetyltransferase p300 (Homo sapiens) (UniProt Q09472). The experiment in a line: Binding affinity to human partial length EP300 (A1040 to G1161 residues) expressed in Escherichia coli BL21 cells assessed as residual binding level at 1 uM measured after 1 hr by quantitative PCR based BROMOscan assay relative to control. The essentials: as §1
Data set [5] concerns the target Protein polybromo-1 (Homo sapiens) (UniProt Q86U86). Nature of the data set: Binding affinity to human partial length PB1 bromodomain 5 (S645 to D766 residues) expressed in Escherichia coli BL21 cells assessed as residual binding level at 1 uM measured after 1 hr by quantitative PCR based BROMOscan assay relative to control. A digest of the protocol:
(§2)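 Bromodomain panel screen (32 bromodomains) run at 1 μM single concentration; primary binding reported as 'Percent Control', lower values meaning stronger interaction.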

Data set [6] addresses Transcription initiation factor TFIID subunit 1-like (Homo sapiens) (UniProt Q8IZX4). The experiment in a line: Binding affinity to human partial length TAF1L bromodomain 2 (Q1523 to D1654 residues) expressed in Escherichia coli BL21 cells assessed as residual binding level at 1 uM measured after 1 hr by quantitative PCR based BROMOscan assay relative to control. A digest of the protocol: as §2

In data set [7] the target is ATPase family AAA domain-containing protein 2 (Homo sapiens) (UniProt Q6PL18). The experiment in a line: Binding affinity to human partial length ATAD2A (Q981 to R1108 residues) expressed in Escherichia coli BL21 cells assessed as residual binding level at 1 uM measured after 1 hr by quantitative PCR based BROMOscan assay relative to control. A digest of the protocol: as §1
Chain of ATPase family AAA domain-containing protein 2 (Homo sapiens) (Q6PL18 whole entry, the tested form may be a part): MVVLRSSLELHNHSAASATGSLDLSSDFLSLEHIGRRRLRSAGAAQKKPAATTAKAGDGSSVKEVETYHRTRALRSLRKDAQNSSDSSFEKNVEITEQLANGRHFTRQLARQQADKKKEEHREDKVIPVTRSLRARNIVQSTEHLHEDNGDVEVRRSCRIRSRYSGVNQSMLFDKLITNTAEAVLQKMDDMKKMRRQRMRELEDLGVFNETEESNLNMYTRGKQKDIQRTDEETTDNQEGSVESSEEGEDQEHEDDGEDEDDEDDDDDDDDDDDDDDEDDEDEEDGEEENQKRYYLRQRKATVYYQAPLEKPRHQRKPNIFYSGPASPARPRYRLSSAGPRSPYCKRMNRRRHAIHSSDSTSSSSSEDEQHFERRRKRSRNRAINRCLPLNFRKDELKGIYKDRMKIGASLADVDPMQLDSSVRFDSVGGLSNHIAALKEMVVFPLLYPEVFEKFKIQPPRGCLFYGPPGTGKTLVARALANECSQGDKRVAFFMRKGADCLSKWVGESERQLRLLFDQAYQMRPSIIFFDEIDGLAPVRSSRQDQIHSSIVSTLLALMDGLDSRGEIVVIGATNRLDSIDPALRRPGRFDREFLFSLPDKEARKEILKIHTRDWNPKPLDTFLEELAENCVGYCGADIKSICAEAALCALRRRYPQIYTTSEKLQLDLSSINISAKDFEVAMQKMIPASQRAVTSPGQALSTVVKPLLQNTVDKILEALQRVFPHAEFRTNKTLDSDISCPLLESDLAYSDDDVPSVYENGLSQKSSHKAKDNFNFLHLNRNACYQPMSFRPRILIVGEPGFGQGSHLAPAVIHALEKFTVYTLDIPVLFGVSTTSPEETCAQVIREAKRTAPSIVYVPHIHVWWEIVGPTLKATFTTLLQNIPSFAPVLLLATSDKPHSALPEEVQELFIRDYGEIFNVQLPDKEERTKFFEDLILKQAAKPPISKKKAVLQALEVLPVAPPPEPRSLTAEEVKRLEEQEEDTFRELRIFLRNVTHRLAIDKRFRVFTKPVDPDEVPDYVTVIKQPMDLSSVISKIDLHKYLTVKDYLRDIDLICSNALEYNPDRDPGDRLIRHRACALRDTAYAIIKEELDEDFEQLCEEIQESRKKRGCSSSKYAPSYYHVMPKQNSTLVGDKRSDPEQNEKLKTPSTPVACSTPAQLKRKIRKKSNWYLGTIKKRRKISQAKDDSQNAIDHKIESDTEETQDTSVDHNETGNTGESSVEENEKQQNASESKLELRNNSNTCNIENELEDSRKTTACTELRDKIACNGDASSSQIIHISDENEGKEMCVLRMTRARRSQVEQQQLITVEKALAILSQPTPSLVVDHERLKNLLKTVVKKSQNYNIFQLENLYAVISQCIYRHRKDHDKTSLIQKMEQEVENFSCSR

Another data set addresses Peregrin (Homo sapiens) (UniProt P55201). The experiment in a line: Binding affinity to human partial length BRPF1 (E627 to G740 residues) expressed in Escherichia coli BL21 cells assessed as residual binding level at 1 uM measured after 1 hr by quantitative PCR based BROMOscan assay relative to control. The essentials:
as §1

Data set [8] deals with Bromodomain and PHD finger-containing protein 3 (Homo sapiens) (UniProt Q9ULD4). Nature of the data set: Binding affinity to human partial length BRPF3 (E588 to G701 residues) expressed in Escherichia coli BL21 cells assessed as residual binding level at 1 uM measured after 1 hr by quantitative PCR based BROMOscan assay relative to control. A digest of the protocol: as §1

Data set [9] deals with Bromodomain-containing protein 9 (Homo sapiens) (UniProt Q9H8M2). Nature of the data set: Binding affinity to human partial length BRD9 (R130 to V259 residues) expressed in Escherichia coli BL21 cells assessed as residual binding level at 1 uM measured after 1 hr by quantitative PCR based BROMOscan assay relative to control. The essentials:
as §1

For data set [10], the target named is T2, Bromodomain-containing protein 4. The experiment in a line: Inhibition of BRD4 bromodomain 2 (unknown origin).
Data set [11] has as its target Tyrosine-protein kinase ABL1 (Homo sapiens) (UniProt P00519). Nature of the data set: Inhibition of Abl (unknown origin) at 10 uM using poly (Glu, Tyr) 4:1 as substrate after 60 mins by ELISA. In general terms: ELISA stands for enzyme-linked immunosorbent assay.
For another data set, the system named is A549. The experiment in a line: Antiproliferative activity against human A549 cells after 72 hrs by CCK8 or SRB assay. Format: functional, cell-based. In general terms: Formazan colour is commonly taken as a measure of viable cells.
In data set [12] the target is T2, Bromodomain-containing protein 4. The experiment in a line: Inhibition of BRD4 in human MV4-11 cells assessed as reduction in BCL2 phosphorylation at Thr56 residues after 24 hrs by Western blot analysis. It is filed as cell-based. A digest of the protocol: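 MV4-11 cells exposed to graded doses for 24 h; lysates immunoblotted for phospho-BCL2, with GAPDH as loading control.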

Data set [13] has as its system MV4-11. The experiment in a line: Induction of apoptosis in human MV4-11 cells assessed as reduction in BIM level after 24 hrs by Western blot analysis. Format: functional, cell-based. A digest of the protocol: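 MV4-11 cells exposed to compound at the indicated doses for 24 h; lysates probed by Western blotting for the target protein, with GAPDH as loading control.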

For data set [14], the system named is MV4-11. Nature of the data set: Induction of apoptosis in human MV4-11 cells assessed as reduction in XIAP level after 24 hrs by Western blot analysis. Format: functional, cell-based.
A short description of data set [15]: Half life in rat liver microsomes. Format: ADME, Microsome.
Data set [16] is described as follows: Cmax in rat plasma at 50 mg/kg, po. It is filed as ADME, organism-based. On the set-up: dose 50 mg/kg, route oral.
A short description of data set [17]: AUC (0 to t) in rat brain at 50 mg/kg, po. Format: ADME, organism-based. The essentials: (§3)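 Compound was given orally or intravenously in 1% DMSO/0.5% HPMC vehicle. Concentrations in plasma, or in brain where stated, gave Tmax, Cmax, T1/2, AUC0-t and AUC0-inf.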
A short description of data set [18]: AUC (0 to t) in dog plasma at 1 mg/kg, iv. Format: ADME, organism-based, Canis lupus familiaris. A digest of the protocol: as §3

Each structure is given as a SMILES string. Activity calls are given as the source filed them. No cut-off for these calls is given here.

Chain of Tyrosine-protein kinase ABL1 (Homo sapiens) (P00519 whole entry): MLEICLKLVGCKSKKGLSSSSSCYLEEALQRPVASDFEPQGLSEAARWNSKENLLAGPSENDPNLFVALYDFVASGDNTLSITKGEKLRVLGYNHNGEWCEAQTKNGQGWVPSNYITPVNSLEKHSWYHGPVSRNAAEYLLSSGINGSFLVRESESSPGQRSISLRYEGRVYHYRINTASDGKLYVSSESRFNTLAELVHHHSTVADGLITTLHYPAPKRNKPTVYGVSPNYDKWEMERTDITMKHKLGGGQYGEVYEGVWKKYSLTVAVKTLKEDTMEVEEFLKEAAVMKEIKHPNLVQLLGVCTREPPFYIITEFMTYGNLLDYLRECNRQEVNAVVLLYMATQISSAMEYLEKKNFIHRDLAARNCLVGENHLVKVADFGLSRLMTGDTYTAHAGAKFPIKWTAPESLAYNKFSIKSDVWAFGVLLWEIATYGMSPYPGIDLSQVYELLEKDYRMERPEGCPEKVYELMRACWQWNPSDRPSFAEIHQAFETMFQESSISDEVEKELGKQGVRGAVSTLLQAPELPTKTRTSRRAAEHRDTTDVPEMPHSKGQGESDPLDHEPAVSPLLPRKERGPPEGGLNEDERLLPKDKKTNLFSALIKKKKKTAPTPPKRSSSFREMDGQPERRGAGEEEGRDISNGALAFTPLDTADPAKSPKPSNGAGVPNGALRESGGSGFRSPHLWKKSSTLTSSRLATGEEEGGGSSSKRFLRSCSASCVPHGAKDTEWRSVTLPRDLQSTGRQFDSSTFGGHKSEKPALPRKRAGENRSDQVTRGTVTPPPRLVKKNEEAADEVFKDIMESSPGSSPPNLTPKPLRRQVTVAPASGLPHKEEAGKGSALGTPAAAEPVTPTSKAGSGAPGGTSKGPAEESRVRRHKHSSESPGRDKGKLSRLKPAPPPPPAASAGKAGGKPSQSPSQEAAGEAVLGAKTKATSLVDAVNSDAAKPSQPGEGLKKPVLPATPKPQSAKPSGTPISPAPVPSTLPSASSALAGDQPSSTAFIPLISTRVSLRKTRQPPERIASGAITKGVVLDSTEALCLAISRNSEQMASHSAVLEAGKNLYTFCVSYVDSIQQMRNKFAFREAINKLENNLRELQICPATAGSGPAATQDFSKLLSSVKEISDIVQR
Chain of Protein polybromo-1 (Homo sapiens) (Q86U86 whole entry, the tested form may be a part): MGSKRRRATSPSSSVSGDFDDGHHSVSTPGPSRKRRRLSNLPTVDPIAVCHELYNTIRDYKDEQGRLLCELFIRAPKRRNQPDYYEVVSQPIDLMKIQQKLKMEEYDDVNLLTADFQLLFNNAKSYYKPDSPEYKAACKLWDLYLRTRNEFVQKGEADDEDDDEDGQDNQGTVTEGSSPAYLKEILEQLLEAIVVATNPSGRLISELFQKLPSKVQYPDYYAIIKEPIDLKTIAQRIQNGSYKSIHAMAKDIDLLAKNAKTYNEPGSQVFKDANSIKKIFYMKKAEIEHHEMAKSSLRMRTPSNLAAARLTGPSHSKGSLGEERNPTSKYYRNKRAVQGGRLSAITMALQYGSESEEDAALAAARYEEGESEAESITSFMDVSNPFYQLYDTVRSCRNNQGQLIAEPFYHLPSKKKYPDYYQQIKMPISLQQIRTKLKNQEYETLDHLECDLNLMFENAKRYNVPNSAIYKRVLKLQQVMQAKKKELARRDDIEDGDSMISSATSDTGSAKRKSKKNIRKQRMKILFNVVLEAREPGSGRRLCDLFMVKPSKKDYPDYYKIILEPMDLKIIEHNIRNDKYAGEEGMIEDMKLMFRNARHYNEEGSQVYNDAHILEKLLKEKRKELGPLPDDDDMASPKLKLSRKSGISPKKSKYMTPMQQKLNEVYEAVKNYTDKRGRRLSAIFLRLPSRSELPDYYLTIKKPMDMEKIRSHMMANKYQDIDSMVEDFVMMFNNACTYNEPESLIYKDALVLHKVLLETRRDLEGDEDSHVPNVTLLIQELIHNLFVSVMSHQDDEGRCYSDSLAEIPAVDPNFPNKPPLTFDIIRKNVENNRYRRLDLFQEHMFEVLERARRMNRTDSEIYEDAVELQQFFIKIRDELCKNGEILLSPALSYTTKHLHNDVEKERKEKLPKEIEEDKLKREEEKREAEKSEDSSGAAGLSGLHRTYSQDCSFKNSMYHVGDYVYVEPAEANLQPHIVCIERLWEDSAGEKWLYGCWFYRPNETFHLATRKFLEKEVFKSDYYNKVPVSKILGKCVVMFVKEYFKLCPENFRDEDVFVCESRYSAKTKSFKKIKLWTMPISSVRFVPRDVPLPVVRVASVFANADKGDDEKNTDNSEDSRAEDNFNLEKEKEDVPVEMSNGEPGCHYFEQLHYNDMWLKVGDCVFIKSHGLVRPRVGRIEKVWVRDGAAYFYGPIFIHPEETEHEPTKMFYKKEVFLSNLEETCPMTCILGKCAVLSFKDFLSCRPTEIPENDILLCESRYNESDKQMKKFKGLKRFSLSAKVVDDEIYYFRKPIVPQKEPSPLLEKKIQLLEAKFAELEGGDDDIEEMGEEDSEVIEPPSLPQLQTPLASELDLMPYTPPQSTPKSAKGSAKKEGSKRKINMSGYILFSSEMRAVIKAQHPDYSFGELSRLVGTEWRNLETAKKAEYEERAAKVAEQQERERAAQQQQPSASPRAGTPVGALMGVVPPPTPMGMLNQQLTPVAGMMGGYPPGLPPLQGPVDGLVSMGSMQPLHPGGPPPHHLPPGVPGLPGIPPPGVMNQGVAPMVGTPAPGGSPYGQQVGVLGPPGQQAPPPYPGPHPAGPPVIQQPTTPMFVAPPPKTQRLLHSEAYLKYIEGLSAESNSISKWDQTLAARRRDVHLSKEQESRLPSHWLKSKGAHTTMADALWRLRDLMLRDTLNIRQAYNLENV
Chain of Bromodomain-containing protein 9 (Homo sapiens) (Q9H8M2 whole entry, the tested form may be a part): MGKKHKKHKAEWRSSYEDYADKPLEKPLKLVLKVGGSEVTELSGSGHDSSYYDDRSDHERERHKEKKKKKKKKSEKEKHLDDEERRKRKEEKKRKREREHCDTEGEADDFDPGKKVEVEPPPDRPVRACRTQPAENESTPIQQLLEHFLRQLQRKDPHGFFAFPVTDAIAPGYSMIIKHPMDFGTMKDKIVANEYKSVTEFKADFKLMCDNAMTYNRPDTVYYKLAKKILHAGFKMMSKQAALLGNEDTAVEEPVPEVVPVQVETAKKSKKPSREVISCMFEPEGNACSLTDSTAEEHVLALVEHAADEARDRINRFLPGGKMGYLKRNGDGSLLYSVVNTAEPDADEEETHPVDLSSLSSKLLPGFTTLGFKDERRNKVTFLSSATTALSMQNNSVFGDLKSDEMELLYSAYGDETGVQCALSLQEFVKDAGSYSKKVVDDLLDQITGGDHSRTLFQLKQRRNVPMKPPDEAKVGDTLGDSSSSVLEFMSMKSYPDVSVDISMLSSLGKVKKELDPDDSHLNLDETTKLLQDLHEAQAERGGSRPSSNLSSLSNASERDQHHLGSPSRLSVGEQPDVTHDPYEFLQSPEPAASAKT

As a reminder, the AUC(0-inf) is total exposure, with the tail of the curve extrapolated. Lower therefore signals less exposure. Broadly, the half-life is how long it takes for the measured level to halve. A low value points to rapid decline. As a reminder, the Cmax is the maximum level reached in the sampled fluid or tissue. As usually defined, the AUC(0-t) is exposure summed from dosing to a finite time, without extrapolation to infinity. High values mean high exposure, low ones low exposure. Turning to `Cc1ccc(-n2nc(C(=O)N3C[C@@H](C)N[C@@H](C)C3)nc2-c2ccc3c(c2)N(C2CCCC2)[C@H](C)C(=O)N3C)cc1`, the TDI result at Cytochrome P450 1A2 is “Not Active”. For the same compound, the AUC(0-inf) in [1] came to 7390 ng·h/mL. The Activity in [2] was under 5%; in data set [3] it was under 5%; in data set [4], 20 to 50%; in data set [5], 70 to 100%; in [6], 20 to 50%; in data set [7], 70 to 100%. Also, the Activity was 70 to 100% at Peregrin (Homo sapiens); 70 to 100% in [8]; 70 to 100% in data set [9]; “Dose-dependent effect” with MV4-11 [13]; “Dose-dependent effect” with MV4-11 [14]. Moreover, the inhibition result in data set [10] and in data set [11] was “Active” each time. Further, the result with A549 was Active. Further, in data set [12], the inhibition result is “Dose-dependent effect”. Further, the half-life in data set [15] amounted to 49 min. In data set [16], this compound returned a Cmax of 1250 ng/mL. Besides, the AUC(0-t) in data set [17] came to 331 ng·h/mL; in data set [18], 726 ng·h/mL.
